The text below walks through data of publication PMC11303814 (Nature Communications, 2024).

Common to all, as to assay type: cell-based
One test has as its target T1, rP2X7 K127A (Rattus norvegicus, UniProt Q64663, K127A).
T1 sequence (Q64663 1-595 K127A): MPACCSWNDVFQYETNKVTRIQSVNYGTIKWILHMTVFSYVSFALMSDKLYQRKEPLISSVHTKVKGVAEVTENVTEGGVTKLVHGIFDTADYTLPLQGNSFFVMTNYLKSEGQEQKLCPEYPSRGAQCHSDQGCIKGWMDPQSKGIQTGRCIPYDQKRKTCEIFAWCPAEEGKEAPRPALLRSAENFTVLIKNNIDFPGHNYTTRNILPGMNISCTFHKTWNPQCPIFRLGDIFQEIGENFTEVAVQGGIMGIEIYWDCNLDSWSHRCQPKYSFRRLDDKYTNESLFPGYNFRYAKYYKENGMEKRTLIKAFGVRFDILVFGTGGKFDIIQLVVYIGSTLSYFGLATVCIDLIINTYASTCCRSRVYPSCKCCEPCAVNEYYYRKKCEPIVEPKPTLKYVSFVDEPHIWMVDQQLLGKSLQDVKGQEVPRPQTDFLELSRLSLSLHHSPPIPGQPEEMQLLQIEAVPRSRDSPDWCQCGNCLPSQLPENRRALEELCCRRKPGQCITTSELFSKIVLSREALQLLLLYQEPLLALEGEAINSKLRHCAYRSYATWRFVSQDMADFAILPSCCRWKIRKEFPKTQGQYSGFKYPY
In words: TEVC dose response. The following applies: read-out: EC50 (apparent affinity), mean ± SD, triplicate. The procedure, abridged:
(§1)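 TEVC was run on Xenopus oocytes ~20 h after injection of wild-type or mutant rP2X7 mRNA, in pH 7.4 HEPES buffer with 0.1 mM flufenamic acid. Receptors were facilitated at 100 µM before recording. Dilution series: ATP 1.5 mM–2 µM (7 points), BzATP 300–0.14 µM (8 points). Responses were normalized to the largest concentration, fitted by nonlinear regression for EC50, and averaged across triplicates (mean ± SD).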

Another test has as its target T2, rP2X7-I214G (Rattus norvegicus, UniProt Q64663, I214G).
T2 sequence (Q64663 1-595 I214G): T1 sequence (Q64663 1-595 K127A) with A127K, I214G
In words: TEVC deactivation time. As to conditions: after 100 μM ATP or 10 μM BzATP. The procedure, abridged:
(§2)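 Xenopus oocytes injected with 50 nL of 10 ng/µL mutant rP2X7 mRNA, expressed ~20 h, clamped in pH 7.4 HEPES buffer with 0.1 mM flufenamic acid and EDTA. Currents were evoked by 100 µM ATP or 10 µM BzATP. τ is the time for current to return to 63% of baseline after agonist removal, from a one- or two-phase decay fit. Done in triplicate over first to third applications per oocyte; mean ± SD.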

The target in a further test is T3, rP2X7-I214A (Rattus norvegicus, UniProt Q64663, I214A).
T3 sequence (Q64663 1-595 I214A): T1 sequence (Q64663 1-595 K127A) with A127K, I214A
In words: TEVC dose response. As to conditions: read-out: EC50 (apparent affinity), mean ± SD, triplicate. The gist of the method:
as §1

The target of the next test is T4, rP2X7-Q143A/I214A (Rattus norvegicus, UniProt Q64663, I214A/Q143A).
T4 sequence (Q64663 1-595 Q143A/I214A): T1 sequence (Q64663 1-595 K127A) with A127K, Q143A, I214A
Description: TEVC deactivation time. As to conditions: after 100 μM ATP or 10 μM BzATP. The gist of the method: as §2

Substitutions are numbered along the chain they refer to.

As usually defined, the EC50 is the concentration giving half of the maximal effect. For `Nc1ncnc2c1ncn2[C@@H]1O[C@H](COP(=O)(O)OP(=O)(O)OP(=O)(O)O)[C@@H](O)[C@H]1O` [ATP], the EC50 on rP2X7 K127A came to 22 ± 3 µM; at rP2X7-I214A, 68 ± 11 µM. Also, the “deactivation lifetime τ” value at rP2X7-I214G was 2.9 ± 0.2 s; at rP2X7-Q143A/I214A it was 2.9 ± 1.0 s.

With BzATP, the values for the concentration giving a half-maximal response (EC50) on rP2X7 K127A and at rP2X7-I214A were 2.9 ± 0.4 µM and 2.5 ± 0.8 µM, respectively. Besides, the “deactivation lifetime τ” value at rP2X7-I214G is recorded as 8.9 ± 2.2 s; on rP2X7-Q143A/I214A it was 4.3 ± 1.7 s.
